Source: PubChem BioAssay
The list is not random: actives were taken first. Their share in the collection is about 2.1%.
Calpain2 inh – inhibitors of pig calpain II, primary screen, biochemical, fluorogenic peptide substrate, 1536-well | AID 1236, 2008 | purified calpain II, 30 min | 220,000 tested, 0.37% active | inhibition, % at 16 µM;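 active = inhibition above about 50%, limit read from the data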
FAS-TE inh – FAS thioesterase domain inhibitors, primary screen, biochemical, fluorescence intensity, uHTS; recombinant FAS-TE, OMFH fluorogenic substrate, fluorescence endpoint; inhibition, % at 15 µM; 360,000 tested, 0.67% active;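 active = compounds whose normalised, plate-corrected inhibition of enzyme fluorescence in the single-dose primary screen is 50% or more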;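 also: 0% = DMSO with enzyme and 100% = substrate without enzyme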
Runt-CBFb FRET – inhibitors of RUNX1 Runt–CBFb binding, primary screen, biochemical, FRET, Cerulean-Runt, Venus-CBFb, uHTS. Runt-related transcription factor 1 (Homo sapiens) + Core-binding factor subunit beta …. Cerulean-Runt/Venus-CBFb FRET ratio 530/480, 1 h. inhibition, % at 20 µM. 220,000 tested, 0.46% active;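 active = inhibition over about 50% at 20 µM in the single-dose screen, limit read from the data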;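 also: 0% = DMSO wells and 100% = excess unlabeled CBFb competitor control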
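Assay system: Cerulean-Runt domain / Medium: Tris 50 mM pH 7.5, KCl, K2SO4, 0.01% BSA / Timing: protein complex preformed 1 h, compound exposure 1 h, room temperature, dark / Measured by: FRET, excitation 422 nm, emission at 530 and 480 nm / Evaluation: loss of energy transfer signal / Control set: 5 µM unlabeled CBFb as full-inhibition high control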
RanGTP-Imp inh – inhibitors of RanGTP-importin-beta interaction, primary screen, biochemical, FRET, CFP-Ran, YFP-importin-beta, homogeneous; cell-free CFP-Ran/YFP-importin-beta FRET ratio; inhibition, % (concentration not given with the values); 300,000 tested, 1.1% active;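 active = more than half of the replicate wells show a fall in the fluorescence ratio signal beyond about 16%, limit read from the data, passing the limit was not always enough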;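 also: 0% = DMSO wells and 100% = Ran loaded with GDP instead of GTP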
Runt-SMMHC FRET – inhibitors of RUNX1 Runt–CBFb-SMMHC binding, primary screen, biochemical, FRET, Cerulean-Runt, Venus-CBFb-SMMHC, uHTS; inhibition, % at 20 µM; 220,000 tested, 0.74% active; Cerulean-Runt/Venus-CBFb-SMMHC FRET ratio 530/480, 1 h; AID 1434, 2008;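 active = mean inhibition across duplicate retests at 20 µM reaching about 50%, limit read from the data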;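 also: 0% = DMSO wells and 100% = wells with excess untagged CBFb-SMMHC; inhibitors lower the FRET ratio by blocking Runt binding to CBFb-SMMHC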
An asterisk follows results filed as active; i = inactive; ? = inconclusive; / = not tested or not shown.

SMILES	Calpain2 inh	FAS-TE inh	Runt-CBFb FRET	RanGTP-Imp inh	Runt-SMMHC FRET
COc1ccc(NC(=O)COC(=O)c2cc(=O)c3ccccc3o2)cc1OC	/	-5.8	/	/	/
CC(=O)c1ccc2c(c1)c(C#N)c1ccccc1[n+]2[O-]	/	10.5	/	68.3*	/
CCOc1ccc2ncc(S(=O)(=O)c3ccccc3)c(N3CCC4(CC3)OCCO4)c2c1	2.5	/	-3.0	-2.6	-3.6
CC(C)=CCSc1nnc([C@@H](NC(=O)OC(C)(C)C)C(C)C)o1	9.2	-1.4	-1.0	4.3	3.9
CC(CC(=O)NCCc1ccc(F)cc1)c1ccccc1 (centres undefined)	/	0.1	/	0.1	/
O=c1[nH]c2c(=O)[nH]cnc2nc1-c1ccccc1	/	-7.7	/	47.1*	/
O=C(O)c1ccc(S(=O)(=O)Nc2ccc3c(c2)OCCO3)cc1	/	-5.6	/	-1.6	/
CCCCC(=O)c1c(O)c2ccccc2oc1=O	16.8	-7.4	-1.1	3.8	-2.0
COc1cccc(-c2cn3nc(C)c(C)nc3n2)c1	-302.9	-17.0	-3.7	?	-5.4
CC(C)(C)CC(C)(C)NC(=S)Nc1ccc2nc(-c3ccccn3)c(-c3ccccn3)nc2c1	-118.5	4.4	-34.5	-25.7	-44.5
Cc1c(O)c(CN(C)C)cc2c1oc(=O)c1ccccc12	-7.1	-5.2	-11.0	-3.8	-18.7
O=C(Nc1ccc(F)c(Cl)c1)C1Cc2c(-c3cccc(F)c3)ccnc2O1 (centres undefined)	/	39.6	/	/	/
COc1cc(OC)c(OC)cc1/C=N/Nc1ncnc2c1[nH]c1ccccc12	-203.8	-8.1	19.6	?	75.0*
O=c1cc(-c2ccc([N+](=O)[O-])cc2)nc2cc(-c3ccc(F)cc3)[nH]n12	18.5	44.4	11.7	-2.2	-0.5
CCCCCCc1cc2cc(C(=O)Nc3cccc(OC)c3)c(=O)oc2cc1O	-70.7	-15.3	143.1*	156.2*	63.1*
COc1ccc2c(c1)[C@H]1[C@H](CO2)[C@H](c2ccccc2)[C@]2(C)C(=O)Nc3cc(Cl)ccc3C(=O)N12	/	89.4*	/	/	/
COc1ccccc1[C@@H]1C(c2cccc(C)c2)=NN(c2ccccc2)[C@H]1C(=O)N1CCOC1=O	-188.3	74.3*	22.3	-0.6	70.1
O=C(Nc1ccc(F)c(F)c1)C1=COCCO1	/	-4.2	/	/	/
C=C(C)CNC(=S)N/N=C/c1ccc(NC(C)=O)cc1	62.0*	2.1	0.4	1.8	0.5
CCOC(=O)c1c2n(c3ccc(O)cc13)CCCCC2	22.6	-0.5	-1.7	22.0*	-4.0
CCCCS(=O)(=O)N1CCN(S(=O)(=O)c2ccc(Cl)s2)CC1	/	-6.3	/	0.2	/
COC(=O)/C(C#N)=C/c1c(N2CCN(c3ccc(OC)cc3)CC2)nc2c(C)cccn2c1=O	/	25.4	/	33.7*	/
Cc1ccc(CC#N)c(-c2c(CC#N)ccc(C)c2C)c1C	/	9.6	/	/	/
Fc1ccccc1COc1ccc(Br)cc1CNCc1ccncc1	57.3*	-5.5	-0.3	-1.2	-9.6
COc1cc(/C=N/n2cnnc2)ccc1OS(=O)(=O)c1ccccc1[N+](=O)[O-]	59.4*	12.9	-0.1	-1.0	0.6
SMILES	Calpain2 inh	FAS-TE inh	Runt-CBFb FRET	RanGTP-Imp inh	Runt-SMMHC FRET
COc1ccc(/C=N/Nc2ncnc3c2[nH]c2ccc(C)cc23)c(OC)c1OC	-14.0	1.9	-5.1	3.2	2.4
Cc1cccn2c(=O)c3cc(C(=O)NC4CCCC4)c(=N)n(C4CCCC4)c3nc12	-479.8	-4.9	18.4	180.0*	62.6*
CN1C(=O)/C(=C/c2ccc3c(c2)OCO3)N=C1c1ccccc1	-9.7	-8.2	1.3	17.4*	14.8
CC(=O)Nc1ccc(S(=O)(=O)NCCN2CCNC2=O)cc1Cl	/	-9.1	/	2.0	/
CCn1nc(NC(=O)Cc2ccc(OC)cc2)c2cc3cc(C)ccc3nc21	-64.4	-4.4	22.0	18.9*	38.9
CSc1ncccc1C(=O)OCC(=O)c1ccccc1	-7.0	7.5	-1.1	0.6	-3.2
